Activity calls are given as the source filed them. The rule behind the calls is not given here.
Experiments:
[1] = biological target: T1, Toll-like receptor 9 (Mus musculus) (UniProt Q9EQU3); experiment: Inhibition of TLR9-mediated NFkappaB p65 activation in CpG-stimulated BALB/c mouse BMDM at 5 ug/ml preincubated for 18 hrs followed by CpG challenge measured after 1 hr by TransAM ELISA
T1 sequence (whole entry): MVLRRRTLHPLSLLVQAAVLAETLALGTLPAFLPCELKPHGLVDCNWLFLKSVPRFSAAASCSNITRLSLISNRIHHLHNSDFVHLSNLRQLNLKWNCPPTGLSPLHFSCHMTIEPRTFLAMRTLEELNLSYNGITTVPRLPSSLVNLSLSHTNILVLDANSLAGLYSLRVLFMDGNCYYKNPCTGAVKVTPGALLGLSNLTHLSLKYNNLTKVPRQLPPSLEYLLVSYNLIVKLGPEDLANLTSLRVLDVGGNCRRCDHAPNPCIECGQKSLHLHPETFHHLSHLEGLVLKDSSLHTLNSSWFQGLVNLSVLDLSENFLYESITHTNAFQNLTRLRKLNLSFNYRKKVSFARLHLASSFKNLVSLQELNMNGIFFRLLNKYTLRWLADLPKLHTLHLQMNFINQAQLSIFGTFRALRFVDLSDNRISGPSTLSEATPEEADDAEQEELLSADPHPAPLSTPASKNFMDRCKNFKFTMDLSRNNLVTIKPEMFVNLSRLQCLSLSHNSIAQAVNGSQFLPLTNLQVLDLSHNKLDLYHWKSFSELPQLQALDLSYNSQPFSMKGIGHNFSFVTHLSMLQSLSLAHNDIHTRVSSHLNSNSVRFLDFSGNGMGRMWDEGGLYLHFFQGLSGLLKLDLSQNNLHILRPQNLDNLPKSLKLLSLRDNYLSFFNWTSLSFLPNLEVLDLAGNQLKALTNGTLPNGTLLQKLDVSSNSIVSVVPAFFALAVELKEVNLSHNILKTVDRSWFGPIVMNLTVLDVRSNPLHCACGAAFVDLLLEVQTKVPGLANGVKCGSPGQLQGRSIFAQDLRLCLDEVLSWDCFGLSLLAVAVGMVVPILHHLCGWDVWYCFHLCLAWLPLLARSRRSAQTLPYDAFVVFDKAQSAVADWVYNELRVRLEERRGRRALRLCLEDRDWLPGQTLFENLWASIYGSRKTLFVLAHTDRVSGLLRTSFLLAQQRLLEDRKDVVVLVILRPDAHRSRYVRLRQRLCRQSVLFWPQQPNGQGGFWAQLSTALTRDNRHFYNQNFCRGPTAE
Outline: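 Bone marrow macrophages (4 × 10^6/well) had their medium changed after 24 h, were pretreated with compounds at 5 μg/mL for 18 h, then stimulated for 1 h with 100 ng/mL LPS, 10 ng/mL BLP or 1 μM CpG. Activated NFκB p65 in nuclear extracts was measured by TransAM ELISA in duplicate.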

Mus musculus [2] = experiment: Antiinflammatory activity in DBA/1 mouse collagen-induced arthritis model assessed as reduction in number of PMA/ionomycin-stimulated total DLN cells expressing IL-17 at 50 ug/kg, sc administered 2 days prior to collagen challenge continued till day 21 post collagen challenge by flow cytometric analysis relative to control; assay type: functional, organism-based
Outline: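 CIA mice given test agent (1 μg/dose) or PBS subcutaneously on days −2, 0 and 21. Draining lymph node cells (10^6/mL) in complete RPMI were stimulated ± 50 ng/mL PMA plus 500 ng/mL ionomycin, with 10 μg/mL brefeldin A for 5 h at 37 °C. Cells were surface-stained for CD4, CD8 and γδ, fixed and permeabilized, then stained for intracellular IFNγ and IL-17A. Gating used isotype controls. Cell numbers per individual mouse; naive n = 7, treated groups n = 13.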

Mus musculus [3] = species: Mus musculus; experiment: Inhibition of TLR4/IL-1R in BALB/c mouse BMDM assessed as downregulation of LPS-stimulated MyD88 protein expression at 1 ug/mL after 20 hrs by Western blotting analysis relative to control
Outline: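 Bone marrow macrophages were treated 20 h with medium, compound (1 or 5 μg/mL) or LPS (100 ng/mL) and lysed in modified RIPA buffer. Protein (30 μg) was separated on Bis-Tris gels, and MyD88 and GAPDH were detected by Western blot with ECL. Densitometric MyD88:GAPDH ratio was normalized to the RPMI value, from six analyses.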

inhibition [1]: Active
fold change (FC) (Mus musculus [3]): 1.09
SMILES: CN(C)CCS(=O)(=O)Cc1ccc(Br)cc1
Activity (Mus musculus [2]): Active
